# Results from ChEMBL document CHEMBL6177921, “Enhancing the antimycobacterial efficacy of pyridine-4-carbohydrazide: linkage to additional antimicrobial agents via oxocarboxylic acids” (RSC Med Chem, 2025).
# Experiments:
# Assay type in all cases: functional
# [1] = tested on: Mycobacterium avium; experiment: Antimycobacterial activity against INH/RIF/rifabutin/OFX/EMB resistant Mycobacterium avium CNCTC 330/88 assessed as bacterial growth inhibition incubated for 21 days by two-fold serial dilution method; settings: CNCTC 330/88, 504 h, time 21 day
# Procedure, shortened: (§1)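 M. avium CNCTC 330/88 (stock suspension dilution 10−5) grown in Šula's semisynthetic liquid medium; two-fold serial dilutions 1000 to 1 μM from DMSO stocks (final DMSO 1.0% v/v); final load 1.5 × 10^5 CFU mL−1; MIC read visually as lowest concentration giving complete growth inhibition after 14 and 21 days.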
# [2] = tested on: Mycobacterium tuberculosis; experiment: Antimycobacterial activity against multidrug sensitive Mycobacterium tuberculosis H37Rv CNCTC 331/88 assessed as bacterial growth inhibition incubated for 14 days by two-fold serial dilution method; settings: H37Rv CNCTC 331/88, 336 h, time 14 day
# [3] = tested on: Mycobacterium tuberculosis; experiment: Antimycobacterial activity against Mycobacterium tuberculosis H37Rv CNCTC 331/88 assessed as bacterial growth inhibition incubated for 21 days by two fold serial dilution method; settings: H37Rv CNCTC 331/88, 504 h, time 21 day
# [4] = tested on: Mycobacterium kansasii; experiment: Antimycobacterial activity against multi-drug resistant Mycobacterium kansasii clinical isolate CNCTC 6509/96 assessed as bacterial growth inhibition incubated for 21 days by two-fold serial dilution method; settings: CNCTC 6509/96, 504 h, time 21 day
# Procedure, shortened: (§2)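 M. kansasii clinical isolate 6509/96 (stock dilution 10−4) in Šula's semisynthetic liquid medium; two-fold serial dilutions 1000 to 1 μM, DMSO final 1.0% v/v; final load 1.5 × 10^5 CFU mL−1; MIC read visually as complete growth inhibition at 7, 14 and 21 days.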
# [5] = tested on: Mycobacterium kansasii; experiment: Antimycobacterial activity against multi-drug resistant Mycobacterium kansasii CNCTC 6509/96 clinical isolate assessed as bacterial growth inhibition incubated for 14 days by two-fold serial dilution method; settings: CNCTC 6509/96, 336 h, time 14 day; procedure, shortened: as §2
# [6] = tested on: Mycobacterium kansasii; experiment: Antimycobacterial activity against INH/RIF/rifabutin/OFX/EMB Mycobacterium kansasii CNCTC 6509/96 clinical isolate assessed as bacterial growth inhibition incubated for 7 days by two-fold serial dilution method; settings: CNCTC 6509/96, 168 h, time 7 day
# Procedure, shortened: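 Šula's liquid semisynthetic medium; M. kansasii clinical isolate 6509/96 used at stock dilution 10−4, final ~1.5 × 10^5 CFU mL−1. Two-fold dilutions ran 1000–1 μM with final DMSO 1.0% (v/v). MIC was read visually as complete growth inhibition after 7, 14 and 21 days.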
# [7] = tested on: Mycobacterium avium; experiment: Antimycobacterial activity against INH/RIF/rifabutin/OFX/EMB resistant Mycobacterium avium CNCTC 330/88 assessed as bacterial growth inhibition incubated for 14 days by two-fold serial dilution method; settings: CNCTC 330/88, 336 h, time 14 day; procedure, shortened: as §1
# [8] = tested on: Candida albicans; experiment: Antifungal activity against Candida albicans ATCC 24443 measured after 24 to 48 hrs by microdilution broth method; settings: time 24-48 hrs
# Procedure, shortened: (§3)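 Yeast broth microdilution per EUCAST, slightly modified. Medium was RPMI-1640 with 2% glucose, MOPS-buffered to pH 7.0. Compounds were tested at 0.98–500 μM with final DMSO ≤1.0% (v/v). Inoculum came from 18–24 h cultures, final ~1–5 × 10^5 CFU mL−1. Plates were incubated statically, dark and humidified, at 35 ± 2 °C. MIC was read visually at 24 and 48 h (no visible growth).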
# [9] = tested on: Candida tropicalis; experiment: Antifungal activity against Candida tropicalis CCM 8264 measured after 24 to 48 hrs by microdilution broth method; settings: time 24-48 hrs; procedure, shortened: as §3
# [10] = tested on: Candida albicans; experiment: Antifungal activity against Candida albicans CCM 8320 measured after 24 to 48 hrs by microdilution broth method; settings: time 24-48 hrs; procedure, shortened: as §3
# [11] = tested on: Lichtheimia corymbifera; experiment: Antifungal activity against Lichtheimia corymbifera CCM 8077 measured after 24 to 48 hrs by microdilution broth method; settings: time 24-48 hrs
# Procedure, shortened: (§4)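 Filamentous fungi tested by broth microdilution per EUCAST with minor changes. Compounds were tested at 0.98–500 μM with final DMSO ≤1.0% (v/v). Plates were incubated statically, dark and humidified, at 35 ± 2 °C for 24 and 48 h. MIC was the lowest concentration showing no visible growth.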
# [12] = tested on: Pichia kudriavzevii; experiment: Antifungal activity against Candida krusei ATCC 6258 measured after 24 to 48 hrs by microdilution broth method; settings: time 24-48 hrs; procedure, shortened: as §3
# [13] = tested on: Pichia kudriavzevii; experiment: Antifungal activity against Candida krusei CCM 8271 measured after 24 to 48 hrs by microdilution broth method; settings: time 24-48 hrs; procedure, shortened: as §3
# [14] = tested on: Candida tropicalis; experiment: Antifungal activity against Candida tropicalis ATCC 750 measured after 24 to 48 hrs by microdilution broth method; settings: time 24-48 hrs; procedure, shortened: as §3
# [15] = tested on: Trichophyton interdigitale; experiment: Antifungal activity against Trichophyton interdigitale ATCC 9533 measured after 24 to 48 hrs by microdilution broth method; settings: time 24-48 hrs
# [16] = tested on: Trichophyton interdigitale; experiment: Antifungal activity against Trichophyton interdigitale CCM 8377 measured after 24 to 48 hrs by microdilution broth method; settings: time 24-48 hrs
# [17] = tested on: Candida parapsilosis; experiment: Antifungal activity against Candida parapsilosis ATCC 22019 measured after 24 to 48 hrs by microdilution broth method; settings: Lodderomyces parapsilosis, time 24-48 hrs; procedure, shortened: as §3
# [18] = tested on: Aspergillus flavus; experiment: Antifungal activity against Aspergillus flavus CCM 8363 measured after 24 to 48 hrs by microdilution broth method; settings: time 24-48 hrs; procedure, shortened: as §4
# [19] = tested on: Candida parapsilosis; experiment: Antifungal activity against Candida parapsilosis CCM 8260 measured after 24 to 48 hrs by microdilution broth method; settings: Lodderomyces parapsilosis, time 24-48 hrs; procedure, shortened: as §3
# [20] = tested on: Aspergillus fumigatus; experiment: Antifungal activity against Aspergillus fumigatus ATCC 204305 measured after 24 to 48 hrs by microdilution broth method; settings: time 24-48 hrs; procedure, shortened: as §4
Structure (SMILES),MIC [1],MIC [2],MIC [3],MIC [4],MIC [5],MIC [6],MIC [7],MIC [8],MIC [9],MIC [10],MIC [11],MIC [12],MIC [13],MIC [14],MIC [15],MIC [16],MIC [17],MIC [18],MIC [19],MIC [20]
NS(=O)(=O)c1ccc(NC(=O)/C=N/NC(=O)c2ccncc2)cc1,≥ 1000 µM,1 µM,2 µM,32 µM,32 µM,16 µM,1000 µM,–,–,–,–,–,–,–,–,–,–,–,–,–
C/C(=N\NC(=O)c1ccncc1)C(=O)Nc1ccc(Oc2ccc(Cl)cc2)c(Cl)c1,500 µM,0.5 µM,0.5 µM,64 µM,64 µM,32 µM,500 µM,> 500 µM,> 500 µM,> 500 µM,> 500 µM,> 500 µM,> 500 µM,> 500 µM,> 500 µM,> 500 µM,> 500 µM,> 500 µM,> 500 µM,> 500 µM
C/C(=N\NC(=O)c1ccncc1)C(=O)Nc1ccc(Oc2ccc(Cl)cc2)cc1,500 µM,0.5 µM,0.5 µM,4 µM,2 µM,1 µM,500 µM,> 500 µM,> 500 µM,> 500 µM,> 500 µM,> 500 µM,> 500 µM,> 500 µM,> 500 µM,> 500 µM,> 500 µM,> 500 µM,> 500 µM,> 500 µM
O=C(O)/C=N/NC(=O)c1ccncc1,> 250 µM,0.25 µM,0.5 µM,8 µM,4 µM,4 µM,250 µM,–,–,–,–,–,–,–,–,–,–,–,–,–
Nc1ccc(S(=O)(=O)Nc2ccc(Oc3ccc(Cl)cc3)c(Cl)c2)cc1,125 µM,125 µM,125 µM,125 µM,125 µM,125 µM,125 µM,–,–,–,–,–,–,–,–,–,–,–,–,–
